Experimental data: ChEMBL document CHEMBL1764983, “Structure-activity study to develop cationic lipid-conjugated haloperidol derivatives as a new class of anticancer therapeutics” (J Med Chem, 2011)
Calls of active or inactive are those of the source. The rule behind the calls is not given here.

What was measured:
[1] = tested on: B16-F10; assay: Induction of apoptosis in mouse B16F10 cells expressing sigma receptor assessed as viable cells using annexin V/propidium iodide staining at 5 uM after 24 hrs by flow cytometry (reference value: 98.30%); assay type: functional
[2] = tested on: COS-1; assay: Induction of apoptosis in against african green monkey COS1 cells expressing sigma receptor assessed as late apoptotic cells using annexin V/propidium iodide staining at 5 uM after 24 hrs by flow cytometry (reference value: 0.04%); assay type: cell-based; settings: chlorocebus aethiops, cos-1, 24 h
[3] = tested on: B16-F10; assay: Induction of apoptosis in mouse B16F10 cells expressing sigma receptor assessed as necrotic cells using annexin V/propidium iodide staining at 5 uM after 24 hrs by flow cytometry (reference value: 0.25%); assay type: functional
[4] = Induction of apoptosis in human HEK293 cells expressing sigma receptor assessed as viable cells using annexin V/propidium iodide staining at 5 uM after 24 hrs by flow cytometry (reference value: 99.76%); assay type: cell-based; settings: read-out: Activity
[5] = tested on: HEK293; assay: Cytotoxicity against human HEK293 cells expressing sigma receptor after 48 hrs by MTT assay; assay type: cell-based; settings: HEK293, 48 h
In short: (§1)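 MTT reduction assay. Cells grown in RPMI-1640 with 10% FBS at 37 °C, 5% CO₂, and used at 85-90% confluency. Seeded at 5000 cells/well 18-24 h ahead, then exposed continuously for 48 h in triplicate wells. Working solutions made in 10% FBS medium with DMSO ≤1%. Cells washed before MTT.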

[6] = tested on: COS-1; assay: Induction of apoptosis in against african green monkey COS1 cells expressing sigma receptor assessed as necrotic cells using annexin V/propidium iodide staining at 5 uM after 24 hrs by flow cytometry (reference value: 0.08%); assay type: cell-based; settings: chlorocebus aethiops, cos-1, 24 h
[7] = tested on: MCF7; assay: Induction of apoptosis in human MCF7 cells expressing sigma receptor assessed as early apoptotic cells using annexin V/propidium iodide staining at 5 uM after 24 hrs by flow cytometry (reference value: 0.92%); assay type: functional
[8] = tested on: COS-1; assay: Induction of apoptosis in against african green monkey COS1 cells expressing sigma receptor assessed as early apoptotic cells using annexin V/propidium iodide staining at 5 uM after 24 hrs by flow cytometry (reference value: 0.06%); assay type: cell-based; settings: chlorocebus aethiops, cos-1, 24 h
[9] = tested on: B16-F10; assay: Induction of apoptosis in mouse B16F10 cells expressing sigma receptor assessed as phosphorylated Akt level at 10 uM after 24 hrs by Western blotting; assay type: functional, cell-based
In short: (§2)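 B16F10 cells (in RPMI) and HUVEC (passages 2-3, in EBM with bullet kit minus serum) exposed to 10 μM compound or left untreated for 24 h under charcoal-stripped serum conditions. Whole-cell lysates made in cold RIPA (pH 7.4) with phosphatase/protease inhibitors and 2 mM vanadate. SDS-PAGE gradient gel, PVDF transfer, probed for caspase 3, Bax, Bcl-2, Akt, pAkt and β-actin with HRP-chemiluminescence detection.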

[10] = tested on: MCF7; assay: Induction of apoptosis in human MCF7 cells expressing sigma receptor assessed as late apoptotic cells using annexin V/propidium iodide staining at 5 uM after 24 hrs by flow cytometry (reference value: 1.48%); assay type: functional
[11] = tested on: B16-F10; assay: Induction of apoptosis in mouse B16F10 cells expressing sigma receptor assessed as late apoptotic cells using annexin V/propidium iodide staining at 5 uM after 24 hrs by flow cytometry (reference value: 1.21%); assay type: functional
[12] = tested on: B16-F10; assay: Induction of apoptosis in mouse B16F10 cells expressing sigma receptor assessed as increase of cleaved caspase 3 expression at 10 uM after 24 hrs by Western blotting; assay type: functional, cell-based; in short: as §2
[13] = tested on: B16-F10; assay: Antitumor activity against mouse B16F10 cells expressing sigma receptor xenografted in C57BL6/J mouse assessed as tumor regression at 7.5 mg/kg, ip administered 5 times with gap 2 to 3 days; assay type: functional, organism-based; design: dose 7.5 mg/kg
In short: (§3)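 Male C57BL6/J mice, 6-8 weeks old, given 2 × 10⁵ B16F10 cells s.c. in the lower right abdomen. From day 11, groups of four mice received 7.5 mg/kg i.p. in PBS with 10% DMSO, five injections 2-3 days apart. Tumours measured three times a week; volume = 0.5ab². Tumours excised on day 23, cut as 10 μm cryosections, fixed and fluorometric TUNEL-stained.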

[14] = tested on: MDA-MB-231; assay: Cytotoxicity against human MDA-MB-231 cells expressing sigma receptor after 48 hrs by MTT assay; assay type: functional, cell-based; settings: MDA-MB-231, 48 h; in short: as §1
[15] = tested on: MCF7; assay: Cytotoxicity against human MCF7 cells expressing sigma receptor at 0.5 to 50 uM after 48 hrs by MTT assay; assay type: functional, cell-based; in short: as §1
[16] = tested on: HUVEC; assay: Induction of apoptosis in HUVEC assessed as increase of Bax/Bcl-2 protein ratio at 10 uM after 24 hrs by Western blotting; assay type: functional, cell-based; settings: Homo sapiens; in short: as §2
[17] = tested on: MDA-MB-231; assay: Cytotoxicity against human MDA-MB-231 cells expressing sigma receptor at 0.5 to 50 uM after 48 hrs by MTT assay; assay type: functional, cell-based; in short: as §1
[18] = tested on: MCF7; assay: Cytotoxicity against human MCF7 cells expressing sigma receptor after 48 hrs by MTT assay; assay type: functional, cell-based; settings: MCF7, 48 h; in short: as §1
[19] = tested on: ZR-75-1; assay: Cytotoxicity against human ZR-75-1 cells expressing sigma receptor after 48 hrs by MTT assay; assay type: functional, cell-based; settings: ZR-75-1, 48 h; in short: as §1
[20] = tested on: MCF7; assay: Induction of apoptosis in human MCF7 cells expressing sigma receptor assessed as viable cells using annexin V/propidium iodide staining at 5 uM after 24 hrs by flow cytometry (reference value: 97.33%); assay type: functional
[21] = tested on: B16-F10; assay: Induction of apoptosis in mouse B16F10 cells expressing sigma receptor assessed as increase of Bax protein expression at 10 uM after 24 hrs by Western blotting; assay type: functional, cell-based; in short: as §2
[22] = tested on: HEK293; assay: Induction of apoptosis in human HEK293 cells expressing sigma receptor assessed as late apoptotic cells using annexin V/propidium iodide staining at 5 uM after 24 hrs by flow cytometry (reference value: […]); assay type: cell-based; settings: hek293, 24 h
[23] = tested on: B16-F10; assay: Induction of apoptosis in mouse B16F10 cells expressing sigma receptor assessed as decrease of Bcl-2 protein expression at 10 uM after 24 hrs by Western blotting; assay type: functional, cell-based; in short: as §2
[24] = tested on: HUVEC; assay: Induction of apoptosis in HUVEC assessed as phosphorylated Akt level at 10 uM after 24 hrs by Western blotting; assay type: functional, cell-based; settings: Homo sapiens; in short: as §2
[25] = tested on: COS-1; assay: Cytotoxicity against african green monkey COS1 cells expressing sigma receptor after 48 hrs by MTT assay; assay type: cell-based; settings: Chlorocebus aethiops, COS-1, 48 h; in short: as §1
[26] = tested on: MCF7; assay: Cytotoxicity against sigma receptor depleted human MCF7 cells assessed as cell viability at 10 uM after 48 hrs by MTT assay in presence of siRNA treated for 4 hrs before compound challenge
[27] = tested on: B16-F10; assay: Cytotoxicity against mouse B16F10 cells expressing sigma receptor after 48 hrs by MTT assay; assay type: functional, cell-based; settings: B16-F10, 48 h; in short: as §1
[28] = tested on: HEK293; assay: Induction of apoptosis in human HEK293 cells expressing sigma receptor assessed as early apoptotic cells using annexin V/propidium iodide staining at 5 uM after 24 hrs by flow cytometry (reference value: […]); assay type: cell-based; settings: hek293, 24 h
[29] = Induction of apoptosis in against african green monkey COS1 cells expressing sigma receptor assessed as viable cells using annexin V/propidium iodide staining at 5 uM after 24 hrs by flow cytometry (reference value: 99.82%); assay type: cell-based; settings: chlorocebus aethiops, COS-1 cells expressing sigma receptor; read-out: Activity
[30] = tested on: B16-F10; assay: Induction of apoptosis in mouse B16F10 cells expressing sigma receptor assessed as early apoptotic cells using annexin V/propidium iodide staining at 5 uM after 24 hrs by flow cytometry (reference value: 0.92%); assay type: functional
[31] = tested on: B16-F10; assay: Antitumor activity against mouse B16F10 cells expressing sigma receptor xenografted in C57BL6/J mouse assessed as increase of apoptotic region in tumor at 7.5 mg/kg, ip administered 5 times with gap 2 to 3 days by TUNEL assay; assay type: functional, organism-based; design: dose 7.5 mg/kg; in short: as §3
[32] = tested on: MCF7; assay: Induction of apoptosis in human MCF7 cells expressing sigma receptor assessed as necrotic cells using annexin V/propidium iodide staining at 5 uM after 24 hrs by flow cytometry (reference value: 0.27%); assay type: functional
[33] = tested on: HEK293; assay: Induction of apoptosis in human HEK293 cells expressing sigma receptor assessed as necrotic cells using annexin V/propidium iodide staining at 5 uM after 24 hrs by flow cytometry (reference value: 0.06%); assay type: cell-based; settings: hek293, 24 h
[34] = tested on: B16-F10; assay: Induction of apoptosis in mouse B16F10 cells expressing sigma receptor assessed as increase of Bax/Bcl-2 protein ratio at 10 uM after 24 hrs by Western blotting; assay type: functional, cell-based; in short: as §2
[35] = tested on: HUVEC; assay: Induction of apoptosis in HUVEC assessed as increase of cleaved caspase 3 expression at 10 uM after 24 hrs by Western blotting; assay type: functional, cell-based; settings: Homo sapiens; in short: as §2

| SMILES | Activity [1] | Activity [2] | Activity [3] | viability at 24 h, 5 µM [4] | Activity [6] | Activity [7] | Activity [8] | Activity [10] | Activity [11] | Activity [15] | Activity [17] | Activity [20] | Activity [22] | Activity [28] | viability at 24 h, 5 µM [29] | Activity [30] | Activity [32] | Activity [33] | also measured |
| --- | --- | --- | --- | --- | --- | --- | --- | --- | --- | --- | --- | --- | --- | --- | --- | --- | --- | --- | --- |
| CCCCCCCC[N+](C)(CCCCCCCC)CC(=O)NCCC(=O)OC1(c2ccc(Cl)cc2)CCN(CCCC(=O)c2ccc(F)cc2)CC1.[Cl-] | 41.47% | 0.06% | 1.03% | 99.6% | 0.12% | 5.02% | 0.11% | 33.2% | 53.41% | Active | Active | 47.43% | 0.15% | 0.14% | 99.7% | 4.1% | 14.35% | 0.14% | IC50 [5]: 7000 nM; Activity [9]: Active; Activity [12]: Active; Activity [13]: Active; IC50 [14]: 2500 nM; Activity [16]: Active; IC50 [18]: 2500 nM; IC50 [19]: 2500 nM; Activity [21]: Active; Activity [23]: Active; Activity [24]: Active; IC50 [25]: 7000 nM; viability at 10 µM [26]: 25%; IC50 [27]: 2500 nM; Activity [31]: Active; Activity [34]: Active; Activity [35]: Active |
| CCCCCCCCCCCC[N+](C)(CCCCCCCCCCCC)CC(=O)NCCC(=O)OC1(c2ccc(Cl)cc2)CCN(CCCC(=O)c2ccc(F)cc2)CC1 | – | – | – | – | – | – | – | – | – | Active | Active | – | – | – | – | – | – | – | – |
| O=C(CCCN1CCC(O)(c2ccc(Cl)cc2)CC1)c1ccc(F)cc1 [HALOPERIDOL] | 97.17% | 0.16% | 1.58% | 99.6% | 0.17% | 0.51% | 0.11% | 1.74% | 0.95% | Active | Active | 97.66% | 0.18% | 0.11% | 99.6% | 0.29% | 0.09% | 0.07% | – |
| CCCCCCCCCCCCCCCC[N+](C)(CCCCCCCCCCCCCCCC)CC(=O)NCCC(=O)OC1(c2ccc(Cl)cc2)CCN(CCCC(=O)c2ccc(F)cc2)CC1 | – | – | – | – | – | – | – | – | – | Active | Active | – | – | – | – | – | – | – | – |
| CCCC[N+](C)(CCCC)CC(=O)NCCC(=O)OC1(c2ccc(Cl)cc2)CCN(CCCC(=O)c2ccc(F)cc2)CC1 | – | – | – | – | – | – | – | – | – | Active | Active | – | – | – | – | – | – | – | – |
